# Measurements reported in ChEMBL document CHEMBL1142957, “Total structure and inhibition of tumor cell proliferation of laxaphycins” (J Med Chem, 2007).
# Columns and labels:
# CCRF-CEM [1] = assay: Antiproliferative activity against drug-sensitive CCRF-CEM cells after 72 hrs in presence of 2 uM laxaphycin A; format: functional, cell-based; settings: Homo sapiens
# Summary of the method: (§1)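 Leukemic lymphoblasts (parent CCRF-CEM, Pgp-overexpressing CEM/VLB100, topo II-altered CEM/VM-1) grown in RPMI 1640 with 10% FCS and antibiotics, 37 °C, 5% CO2. Serial dilutions in medium added to 2 × 10⁵ cells/mL for 3 days, medium not renewed. Survivors counted on a Coulter counter. Triplicate, averaged.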
# MCF7 = assay: Cytotoxicity against human MCF7 cells after 48 hrs by RRT; format: cell-based; settings: MCF7, 48 h
# Summary of the method: (§2)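 Adherent lines in supplemented Glutamax MEM, 37 °C, 5% CO2. Seeded 5 × 10³ cells/well, adhered 16 h, then treated 48 h continuously, alone or in combination, in 0.5% DMSO (solvent control). Resazurin 25 µg/mL in MEM added, 1 h at 37 °C, fluorescence 530/590 nm. Survival = % of control after blank subtraction; IC50 from concentration–survival curve. Two independent assays in triplicate.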
# CEM-VM1 [2] = assay: Antiproliferative activity against teniposide-resistant CEM/VM1 after 72 hrs in presence of 2 uM laxaphycin A; format: functional, cell-based; settings: Homo sapiens, CEM-VM1, 72 h; summary of the method: as §1
# CEM-VLB [3] = assay: Interaction index, ratio of IC50 for CEM/VLB100 cells in presence of 0.2 uM laxaphycin A/IC50 for CEM/VLB100 cells; format: functional, Homo sapiens
# PC-3 [4] = assay: Cytotoxicity against human androgen-resistant PC3 cells after 48 hrs by Hoechst 33342 assay; format: cell-based; settings: PC-3, 48 h
# Summary of the method: (§3)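 Adherent lines in Glutamax MEM with Earle's salts, FCS, vitamins, pyruvate, NEAA, glutamine, gentamycin. Seeded 5 × 10³ cells/well, adhered 16 h, then 48 h continuous exposure in 0.5% DMSO (solvent control). After resazurin read, cells PBS-rinsed and stored at −80 °C. Then thawed and given 30 µg/mL Hoechst 33342 in Tris pH 7.4/EDTA/NaCl buffer, 1 h at 37 °C, fluorescence 360/460 nm (DNA ∝ biomass). Two independent assays in triplicate, mean ± SD.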
# CEM-VM1 [5] = assay: Interaction index, ratio of IC50 for CEM/VM1 cells in presence of 0.2 uM laxaphycin A/IC50 for CEM/VM1 cells; format: functional, Homo sapiens
# [6] = Cytotoxicity against human […] cells after 48 hrs by RRT; format: cell-based; summary of the method: as §2
# [7] = Cytotoxicity against human M4Beu cells after 48 hrs by Hoechst 33342 assay; format: cell-based; summary of the method: as §3
# DLD-1 [8] = assay: Increase in cytotoxicity in human DLD1 cells at 2 uM after 48 hrs in presence of 1.5 uM laxaphycin A by RRT assay; format: cell-based; settings: dld-1, 48 h; summary of the method: as §2
# [9] = Cytotoxicity against human fibroblasts after 48 hrs by RRT; format: cell-based; settings: fibroblast; summary of the method: as §2
# DLD-1 [10] = assay: Increase in cytotoxicity in human DLD1 cells at 2 uM after 48 hrs in presence of 1 uM laxaphycin A by RRT assay; format: cell-based; settings: dld-1, 48 h; summary of the method: as §2
# PC-3 [11] = assay: Cytotoxicity against human androgen-resistant PC3 cells after 48 hrs by RRT; format: cell-based; settings: PC-3, 48 h; summary of the method: as §2
# DLD-1 [12] = assay: Cytotoxicity against human DLD1cells after 48 hrs by Hoechst 33342 assay; format: cell-based; settings: dld-1, 48 h; summary of the method: as §3
# CEM-VM1 [13] = assay: Antiproliferative activity against teniposide-resistant CEM/VM1 after 72 hrs in presence of 0.4 uM laxaphycin A; format: functional, cell-based; settings: Homo sapiens, CEM-VM1, 72 h; summary of the method: as §1
# CCRF-CEM [14] = assay: Interaction index, ratio of IC50 for CCRF-CEM cells in presence of 1 uM laxaphycin A/IC50 for CCRF-CEM cells; format: functional, Homo sapiens
# CEM-VLB [15] = assay: Antiproliferative activity against vinblastine-resistant CEM/VLB100 after 72 hrs in presence of 2 uM laxaphycin A; format: functional, cell-based; settings: Homo sapiens; summary of the method: as §1
# CEM-VM1 [16] = assay: Interaction index, ratio of IC50 for CEM/VM1 cells in presence of 0.4 uM laxaphycin A/IC50 for CEM/VM1 cells; format: functional, Homo sapiens
# [17] = Cytotoxicity against teniposide-resistant CEM/VM1 cells after 72 hrs; format: cell-based; settings: Homo sapiens, CEM-VM1, 72 h; summary of the method: as §1
# DLD-1 [18] = assay: Increase in cytotoxicity in human DLD1 cells at 2 uM after 48 hrs in presence of 2 uM laxaphycin A by RRT assay; format: cell-based; settings: dld-1, 48 h; summary of the method: as §2
# CCRF-CEM [19] = assay: Interaction index, ratio of IC50 for CCRF-CEM cells in presence of 2 uM laxaphycin A/IC50 for CCRF-CEM cells; format: functional, Homo sapiens
# CCRF-CEM [20] = assay: Interaction index, ratio of IC50 for CCRF-CEM cells in presence of 0.2 uM laxaphycin A/IC50 for CCRF-CEM cells; format: functional, Homo sapiens
# CCRF-CEM [21] = assay: Interaction index, ratio of IC50 for CCRF-CEM cells in presence of 0.4 uM laxaphycin A/IC50 for CCRF-CEM cells; format: functional, Homo sapiens
# CEM-VLB [22] = assay: Antiproliferative activity against vinblastine-resistant CEM/VLB100 after 72 hrs in presence of 0.4 uM laxaphycin A; format: functional, cell-based; settings: Homo sapiens; summary of the method: as §1
# [23] = Cytotoxicity against human PA1 cells after 48 hrs by Hoechst 33342 assay; format: cell-based; settings: pa-1, 48 h; summary of the method: as §3
# CEM-VM1 [24] = assay: Interaction index, ratio of IC50 for CEM/VM1 cells in presence of 1 uM laxaphycin A/IC50 for CEM/VM1 cells; format: functional, Homo sapiens
structure (smiles),measurement,setting,value
CCCCCCC[C@@H]1CC(=O)N[C@@H](C(C)C)C(=O)N[C@@H]([C@@H](O)C(C)C)C(=O)N[C@@H](C)C(=O)N[C@H]([C@@H](O)C(C)C)C(=O)N[C@@H](CCC(N)=O)C(=O)N(C)[C@@H]([C@@H](C)CC)C(=O)N[C@H]([C@@H](O)C(N)=O)C(=O)N[C@@H]([C@@H](C)O)C(=O)N2CCC[C@H]2C(=O)N[C@H](CC(C)C)C(=O)N[C@@H]([C@@H](C)O)C(=O)N1 [LAXAPHYCIN B],IC50,CCRF-CEM [1],350 nM
same,IC50,MCF7,1000 nM
same,IC50,CEM-VM1 [2],410 nM
same,Ratio IC50,CEM-VLB [3],0.9
same,IC50,PC-3 [4],580 nM
same,Ratio IC50,CEM-VM1 [5],0.53
same,Activity,[6],Dose-dependent effect
same,IC50,[7],300 nM
same,Activity,DLD-1 [8],Active
same,Activity,[9],Dose-dependent effect
same,Activity,DLD-1 [10],Active
same,IC50,PC-3 [11],800 nM
same,Activity,DLD-1 [12],Dose-dependent effect
same,IC50,CEM-VM1 [13],600 nM
same,Ratio IC50,CCRF-CEM [14],0.41
same,IC50,CEM-VLB [15],330 nM
same,Ratio IC50,CEM-VM1 [16],0.44
same,IC50,[17],1370 nM
same,Activity,DLD-1 [18],Active
same,Ratio IC50,CCRF-CEM [19],0.32
same,Ratio IC50,CCRF-CEM [20],0.56
same,Ratio IC50,CCRF-CEM [21],0.45
same,IC50,CEM-VLB [22],570 nM
same,Activity,[23],Dose-dependent effect
same,Ratio IC50,CEM-VM1 [24],0.32
